Here are results for 1 compound from ChEMBL document CHEMBL3817843, “Understanding Oxadiazolothiazinone Biological Properties: Negative Inotropic Activity versus Cytochrome P450-Mediated Metabolism” (J Med Chem, 2016).

Data set [1] has as its system Aorta. The experiment in a line: Inhibition of nifedipine-induced vasorelaxant activity in potassium depolarized guinea pig aorta assessed as relaxation of calcium-induced contraction at 10^-6 M preincubated for 30 mins followed by nifedipine addition. It counts as functional, tissue-based. Conditions: Cavia porcellus. Summed up:
(§1)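 K+-depolarized (80 mM) guinea pig aortic strips contracted with calcium. Compound at 1 μM added 30 min before diltiazem, verapamil or nifedipine. Response expressed as percent change from control. Data given as mean ±, Student's t test.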

Data set [2] has as its target Voltage-gated L-type calcium channel (Rattus norvegicus, UniProt P22002+Q02485+P27732). The experiment in a line: Displacement of [3H]Verapamil from LTCC PAA site in Sprague-Dawley rat cardiomyocytes after 60 mins by liquid scintillation counting analysis. The class given is cell-based. The method in brief:
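Frozen pooled cardiomyocytes (at least three animals) resuspended in 50 mmol/L Tris-HCl pH 7.4, 0.15−0.3 mg protein/tube, 25 °C for 60 min. [3H]verapamil 0.5 nM displaced by unlabeled compound (0.1 nM−0.1 mM). Nonspecific binding defined with 0.1 mM verapamil. GF/C filtration, two washes with 20 mmol/L Tris-HCl, liquid scintillation counting, duplicate measurements.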
On the technique in general: Loss of bound radioactivity is the signal in a displacement assay; it reports binding, not function.

The next data set can be described thus: in vitro. Conditions: human, liver microsomes.
In the next data set the target is Cytochrome P450 3A4 (Homo sapiens, UniProt P08684). The experiment in a line: Inhibition of CYP3A4 in human liver microsomes using testosterone as substrate after 5 mins by LC-MS analysis. For orientation: Microsomes from liver hold many membrane-bound enzymes, among them those of drug oxidation.
In data set [3] the test system is Left cardiac atrium. The experiment in a line: Negative inotropic activity in potassium depolarized guinea pig left atrium assessed as reduction in developed tension at 10^-8 M after 30 mins. Conditions: Cavia porcellus. The class given is functional.
Data set [4] concerns Aorta. Put plainly: Inhibition of diltiazem-induced vasorelaxant activity in potassium depolarized guinea pig aorta assessed as relaxation of calcium-induced contraction at 10^-8 M preincubated for 30 mins followed by diltiazem addition. The class given is functional, tissue-based. Conditions: Cavia porcellus.
Data set [5] relates to Left cardiac atrium. Put plainly: Negative inotropic activity against potassium depolarized guinea pig left atrium assessed as decrease in nifedipine EC50 at 10^-8 M preincubated for 30 mins followed by nifedipine addition relative to control. The class given is functional, Cavia porcellus. Summed up: (§2)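 Isolated guinea pig left atria, electrically driven at 1 Hz. The pretreatment agent (0.01 μM) was added to the bath 30 min before the L-type calcium channel blocker. Blocker concentration–response curves were then run to obtain the negative inotropic EC50, which was compared with the EC50 for the blocker alone. Data were compared by Student's t test.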

Data set [6] has as its system Left cardiac atrium. Put plainly: Potentiation of diltiazem-induced negative inotropic activity in potassium depolarized guinea pig left atrium assessed as reduction in developed tension at 10^-8 M preincubated for 30 mins followed by diltiazem addition. Conditions: Cavia porcellus. It counts as functional. The method in brief:
(§3)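 Guinea pig left atria driven at 1 Hz. Pretreated with compound at 0.01 μM, added 30 min before diltiazem, verapamil or nifedipine. Blocker concentration−response curves analysed by probit (Litchfield and Wilcoxon), n = 6−7. Data given as mean ±, Student's t test.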

A further data set has as its target Cytochrome P450 2C19 (Homo sapiens, UniProt P33261). The experiment in a line: Inhibition of CYP2C19 in human liver microsomes using (S)-mephenytoin as substrate after 40 mins by LC-MS analysis.
For a further data set, the species on record is Rattus norvegicus. Put plainly: Displacement of [3H]Isradipine from LTCC DHP site in Sprague-Dawley rat cardiomyocytes at 100 uM after 20 mins by liquid scintillation counting analysis. It counts as cell-based. The method in brief:
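Rat cardiomyocytes pooled from at least three animals, stored frozen at −80 °C, 0.15−0.2 mg protein/tube. Incubated in 50 mmol/L Tris-HCl with 1.2 mmol/L MgCl2, pH 7.4, at 37 °C for 20 min with 0.1 nM (+)-[3H]isradipine and unlabeled compound (1 nM to 0.1 mM). Nonspecific binding defined with 0.1 mM isradipine. Filtered through PEI-presoaked GF/B filters; scintillation counting; duplicates.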

In data set [7] the test system is Aorta. Put plainly: Vasorelaxant activity in potassium depolarized guinea pig aorta assessed as IC50 for diltiazem at 10^-8 M preincubated for 30 mins followed diltiazem addition. The class given is functional, tissue-based. Conditions: Cavia porcellus.
Data set [8] deals with Left cardiac atrium. Put plainly: Negative inotropic activity in potassium depolarized guinea pig left atrium assessed as reduction in developed tension at 10^-8 M preincubated for 30 mins followed by 5 uM diltiazem addition. It counts as functional, Cavia porcellus. On the set-up: scale not given: the % may be the effect or the level left.
The subject of data set [9] is Aorta. Put plainly: Inhibition of verapamil-induced vasorelaxant activity in potassium depolarized guinea pig aorta assessed as relaxation of calcium-induced contraction at 10^-6 M preincubated for 30 mins followed by verapamil addition. The class given is functional, tissue-based. The note with it: Cavia porcellus. Summed up:
as §1

In data set [10] the test system is Aorta. Put plainly: Vasorelaxant activity in potassium depolarized guinea pig aorta assessed as inhibition of calcium-induced contraction at 10^-6 M preincubated for 30 mins followed by 0.5 uM nifedipine addition. The class given is functional, Cavia porcellus. On the set-up: scale not given: the % may be the effect or the level left. The method in brief: as §1

Data set [11] concerns Aorta. The experiment in a line: Inhibition of verapamil-induced vasorelaxant activity in potassium depolarized guinea pig aorta assessed as relaxation of calcium-induced contraction at 10^-8 M preincubated for 30 mins followed by verapamil addition. The class given is functional, tissue-based. Conditions: Cavia porcellus.
Another data set has as its target T1, Cytochrome P450 1A2 (Homo sapiens, UniProt P05177).
T1 sequence (P05177 whole entry): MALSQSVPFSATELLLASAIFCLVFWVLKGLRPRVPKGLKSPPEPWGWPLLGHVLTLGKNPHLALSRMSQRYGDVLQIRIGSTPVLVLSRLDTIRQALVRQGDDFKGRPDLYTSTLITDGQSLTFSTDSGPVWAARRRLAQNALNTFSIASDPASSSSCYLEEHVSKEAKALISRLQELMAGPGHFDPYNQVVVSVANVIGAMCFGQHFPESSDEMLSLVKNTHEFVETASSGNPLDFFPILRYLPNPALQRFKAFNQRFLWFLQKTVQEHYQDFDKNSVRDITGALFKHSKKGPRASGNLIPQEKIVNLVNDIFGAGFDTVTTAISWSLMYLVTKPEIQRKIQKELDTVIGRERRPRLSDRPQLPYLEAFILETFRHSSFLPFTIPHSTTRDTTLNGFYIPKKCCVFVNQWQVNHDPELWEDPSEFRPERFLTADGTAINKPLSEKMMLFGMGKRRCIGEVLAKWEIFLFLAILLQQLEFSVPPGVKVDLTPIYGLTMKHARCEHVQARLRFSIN
The experiment in a line: Inhibition of CYP1A2 in human liver microsomes using phenacetin as substrate after 30 mins by LC-MS analysis.

Data set [12] relates to Left cardiac atrium. The experiment in a line: Potentiation of nifedipine-induced negative inotropic activity in potassium depolarized guinea pig left atrium assessed as reduction in developed tension at 10^-8 M preincubated for 30 mins followed by nifedipine addition. The class given is functional. Conditions: Cavia porcellus. The method in brief: as §3
Data set [13] deals with Left cardiac atrium. Put plainly: Potentiation of verapamil-induced negative inotropic activity in potassium depolarized guinea pig left atrium assessed as reduction in developed tension at 10^-8 M preincubated for 30 mins followed by verapamil addition. It counts as functional. Conditions: Cavia porcellus. Summed up:
as §3

In data set [14] the test system is Aorta. Put plainly: Vasorelaxant activity in potassium depolarized guinea pig aorta assessed as inhibition of calcium-induced contraction at 10^-8 M preincubated for 30 mins followed by 50 uM diltiazem addition. The class given is functional, Cavia porcellus. On the set-up: scale not given: the % may be the effect or the level left.
The subject of data set [15] is Left cardiac atrium. The experiment in a line: Negative inotropic activity against potassium depolarized guinea pig left atrium assessed as decrease in verapamil EC50 at 10^-8 M preincubated for 30 mins followed by verapamil addition relative to control. The class given is functional, Cavia porcellus. Summed up:
as §2

The nature of data set [16]: Half life in human liver microsomes assessed as CYP-mediated compound degradation at 1 uM by LC-MS analysis.
Data set [17] relates to Aorta. Put plainly: Inhibition of nifedipine-induced vasorelaxant activity in potassium depolarized guinea pig aorta assessed as relaxation of calcium-induced contraction at 10^-8 M preincubated for 30 mins followed by nifedipine addition. The class given is functional, tissue-based. The note with it: Cavia porcellus.
Another data set addresses Cytochrome P450 2D6 (Homo sapiens, UniProt P10635). The experiment in a line: Inhibition of CYP2D6 in human liver microsomes using dextromethorphan as substrate after 10 mins by LC-MS analysis.

Activity calls are given as the source filed them.

Chain of Cytochrome P450 2D6 (P10635 whole entry): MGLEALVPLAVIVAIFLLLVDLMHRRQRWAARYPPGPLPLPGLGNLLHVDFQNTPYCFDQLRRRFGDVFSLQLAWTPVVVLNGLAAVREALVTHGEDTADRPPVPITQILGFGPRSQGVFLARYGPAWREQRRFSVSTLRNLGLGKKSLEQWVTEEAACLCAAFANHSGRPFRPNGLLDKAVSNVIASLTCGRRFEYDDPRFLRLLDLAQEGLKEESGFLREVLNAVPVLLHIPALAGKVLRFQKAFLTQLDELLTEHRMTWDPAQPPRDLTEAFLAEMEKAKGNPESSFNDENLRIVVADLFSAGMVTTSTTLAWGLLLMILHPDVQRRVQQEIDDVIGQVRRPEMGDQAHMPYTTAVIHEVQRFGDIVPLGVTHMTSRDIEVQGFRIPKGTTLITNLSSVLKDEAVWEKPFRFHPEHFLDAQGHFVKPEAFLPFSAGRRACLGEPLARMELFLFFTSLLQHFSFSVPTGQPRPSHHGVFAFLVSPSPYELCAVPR
Chain of Cytochrome P450 2C19 (P33261 whole entry): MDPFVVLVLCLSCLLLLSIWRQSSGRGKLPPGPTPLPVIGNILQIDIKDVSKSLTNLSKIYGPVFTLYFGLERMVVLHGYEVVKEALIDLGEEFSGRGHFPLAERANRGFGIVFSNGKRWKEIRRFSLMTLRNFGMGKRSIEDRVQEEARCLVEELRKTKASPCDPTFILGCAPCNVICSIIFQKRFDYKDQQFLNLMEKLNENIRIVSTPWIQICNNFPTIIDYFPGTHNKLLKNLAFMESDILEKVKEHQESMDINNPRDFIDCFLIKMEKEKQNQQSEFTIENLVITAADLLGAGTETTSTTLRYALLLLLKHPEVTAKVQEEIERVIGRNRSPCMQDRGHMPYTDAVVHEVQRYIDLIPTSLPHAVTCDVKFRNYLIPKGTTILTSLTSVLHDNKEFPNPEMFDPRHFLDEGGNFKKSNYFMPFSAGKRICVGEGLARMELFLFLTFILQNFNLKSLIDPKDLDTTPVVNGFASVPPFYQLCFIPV
Chain of Cytochrome P450 3A4 (P08684 whole entry): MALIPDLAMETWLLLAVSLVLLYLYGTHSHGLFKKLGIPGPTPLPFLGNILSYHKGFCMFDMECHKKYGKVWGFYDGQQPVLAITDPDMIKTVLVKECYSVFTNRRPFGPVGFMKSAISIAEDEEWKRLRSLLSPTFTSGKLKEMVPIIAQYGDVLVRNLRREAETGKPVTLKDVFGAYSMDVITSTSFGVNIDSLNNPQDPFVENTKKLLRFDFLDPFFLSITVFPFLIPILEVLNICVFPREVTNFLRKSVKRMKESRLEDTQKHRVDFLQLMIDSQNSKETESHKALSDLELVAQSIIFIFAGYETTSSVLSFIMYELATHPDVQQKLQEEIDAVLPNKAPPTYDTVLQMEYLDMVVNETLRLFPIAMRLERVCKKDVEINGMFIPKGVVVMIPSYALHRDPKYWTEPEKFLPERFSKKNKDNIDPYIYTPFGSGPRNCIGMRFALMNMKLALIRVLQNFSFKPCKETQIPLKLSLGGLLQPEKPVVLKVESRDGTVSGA

For `CCOC1(c2ccc(Br)cc2)SC=C(C)n2c1noc2=O` (centres undefined), the inhibition entry with Aorta [1], with Aorta [9], in the data set with Aorta [11] and in the data set on Aorta [17] was “Active” in each case. The IC50 (commonly the concentration needed to halve the response being measured) is 18.3 µM in data set [2]; 19.2 µM against Cytochrome P450 3A4; 1800 nM on Cytochrome P450 2C19; 470 nM in the data set with Aorta [7]; 2900 nM against Cytochrome P450 1A2; 4.1 µM at Cytochrome P450 2D6. In addition, the “inhibition (INH)” value in data set [2] (rat, 1 h) is “Dose-dependent effect”. Moreover, the microsomal CLint (as a rule, the rate of metabolic loss divided by the concentration) at 1 µM in “in vitro” was 53 µL/min/mg. In addition, the result with Left cardiac atrium [3] was inactive. Also, the inhibition (commonly the change of the read-out against control, counted positive when it falls) in the data set with Aorta [4] was “inactive”. The “fold change (FC)” value in the data set on Left cardiac atrium [5] was determined as 11.8; with Left cardiac atrium [15], 12. Moreover, the result in the data set with Left cardiac atrium [6], in the data set with Left cardiac atrium [12] and with Left cardiac atrium [13] was Active. In the data set listed under Rattus norvegicus, this compound displayed an inhibition of 40%. For the same compound, the Activity with Left cardiac atrium [8] stood at 92%; with Aorta [10] it was 11%; in the data set on Aorta [14], 64%. Besides, the half-life – broadly, the time needed for the level to fall by half in the phase considered – at 1 µM in data set [16] turned out to be 53 min.
